The values below come from ChEMBL document CHEMBL1772972, “Differential gene expression in rat vascular smooth muscle cells following treatment with coptisine exerts a selective antiproliferative effect” (2011).

Assay [1] in a line: Growth inhibition against rat VSMC after 72 hrs by MTT assay. In kind it is functional. In short, it runs like this:
(§1)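 Cells are seeded at 1 × 10^4/well in 24-well plates and cultured 24 h. Alkaloid is then added at increasing concentrations for 72 h. Medium is renewed and MTT added at 1 mg/mL for 4 h. Formazan is dissolved in SDS and A570 read. Growth % = (treated − time 0)/(control − time 0). GI50 is taken from the curves. Data are mean ± SE of 3 wells. Primary VSMCs come from aortas of 10-week male Sprague-Dawley rats, used at passages 5–15.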
A general note: Tetrazolium dyes change colour on reduction, which living cells bring about.

The subject of the next assay is G-402. Briefly: Growth inhibition against human G402 cells after 48 hrs by MTT assay. Format: functional. Conditions: G-402, 48 h. In short, it runs like this:
(§2)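 Cells were seeded in 24-well plates (SKN 1 × 10^4, G-402 2 × 10^4 cells/well) and cultured for 24 h. Alkaloid was then added, for 72 h with SKN or 48 h with G-402, and the medium was renewed. MTT was added (SKN 400 μg/mL, G-402 200 μg/mL) for 4 h, formazan was solubilized in SDS, and A570 was read. Growth % was corrected for time-0 absorbance relative to control, with 3 wells per point, and GI50 was derived from the concentration–growth data.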

Assay [2] concerns A10. Kind of assay: Down regulation of Prim2 mRNA expression in rat A10 cells at 30 uM after 24 hrs by quantitative RT-PCR analysis. In kind it is functional, cell-based. In short, it runs like this:
(§3)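 A10 rat aortic smooth muscle cells were seeded at 6 × 10^4 cells/well in 6-well plates and exposed to 30 μM alkaloid for 24 h at 37 °C in 5% CO2. The cells were then harvested and target mRNA levels were quantified by quantitative RT-PCR.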

Assay [3] can be described thus: Growth inhibition against human RKN cells after 48 hrs by MTT assay. Format: functional. A digest of the protocol: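 RKN human ovarian leiomyosarcoma cells are seeded at 2 × 10^4/well in 24-well plates and cultured 24 h. Alkaloid is then added at increasing concentrations for 48 h. Medium is renewed and MTT added at 200 μg/mL for 4 h. Formazan is dissolved in SDS and A570 read. Growth % is calculated relative to time-0 and untreated absorbances. GI50 is taken from the curves. Data are mean ± SE of 3 wells.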

Assay [4] relates to A10. Kind of assay: Upregulation of Rgc32 mRNA expression in rat A10 cells at 3 to 30 uM […] by quantitative RT-PCR analysis. In kind it is functional, cell-based. In short, it runs like this: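 A10 cells were plated at 6.0 × 10^4 cells/well in 6-well plates. They were treated across a concentration series for 24 h, or for 1, 3, 6, 12 or 24 h in a time course. Rgc32 mRNA was then measured by quantitative RT-PCR. Results are mean ± SD of 3 wells, compared against untreated control.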

The subject of assay [5] is A10. Kind of assay: Growth inhibition against rat A10 cells after 72 hrs by MTT assay. In kind it is functional. The settings on record: A10, 72 h.
Assay [6] is described as follows: Antiproliferative activity against rat VSMC assessed as cell growth inhibition. Format: functional. A digest of the protocol:
as §1

The nature of assay [7]: Growth inhibition against human SKN cells after 72 hrs by MTT assay. In kind it is functional. In short, it runs like this:
as §2

Assay [8] relates to A10. Briefly: Downregulation of Impk mRNA expression in rat A10 cells at 30 uM after 24 hrs by quantitative RT-PCR analysis. Format: functional, cell-based. In short, it runs like this:
as §3

Assay [9] deals with A10. Briefly: Downregulation of Scd2 mRNA expression in rat A10 cells at 30 uM after 24 hrs by quantitative RT-PCR analysis. Format: functional, cell-based. A digest of the protocol:
as §3

Assay [10] has as its system A10. Kind of assay: Upregulation of Rgc32 mRNA expression in rat A10 cells at 30 uM after 24 hrs by quantitative RT-PCR analysis relative to control. Format: functional.
For assay [11], the system named is A10. Kind of assay: Upregulation of p53 mRNA expression in rat A10 cells at 3 to 30 uM after 24 hrs by quantitative RT-PCR analysis. Format: functional, cell-based.
Assay [12] has as its system A10. Kind of assay: Upregulation of Gadd45a mRNA expression in rat A10 cells at 30 uM after 24 hrs by quantitative RT-PCR analysis relative to control. Format: functional.
For assay [13], the system named is A10. Briefly: Upregulation of p21 mRNA expression in rat A10 cells at 3 to 30 uM after 24 hrs by quantitative RT-PCR analysis. In kind it is functional, cell-based.
Assay [14] relates to A10. Kind of assay: Upregulation of Gadd45a mRNA expression in rat A10 cells at 30 uM after 6 hrs by quantitative RT-PCR analysis. In kind it is functional, cell-based.
Assay [15] concerns A10. Briefly: Cell cycle arrest in Rgc32 overexpressing rat A10 cells assessed as accumulation at G2/M phase. In kind it is functional, cell-based.
Assay [16] is described as follows: Growth inhibition against mouse BC3H1 cells after 72 hrs by MTT assay. In kind it is functional. The settings on record: BC3H-1, 72 h. In short, it runs like this:
as §1

Assay [17] concerns A10. Kind of assay: Upregulation of Rgc32 mRNA expression in rat A10 cells at 3 uM after 24 hrs by quantitative RT-PCR analysis. In kind it is functional, cell-based.
Assay [18] concerns A10. Briefly: Upregulation of Gadd45a mRNA expression in rat A10 cells at 30 uM after 3 hrs by quantitative RT-PCR analysis. Format: functional, cell-based.
In assay [19] the test system is A10. Kind of assay: Cell cycle arrest in Gadd45a overexpressing rat A10 cells assessed as accumulation at G2/M phase. In kind it is functional, cell-based.
Assay [20] can be described thus: Upregulation of Rgc32 mRNA expression in rat 3Y1 cells at 3 to 30 uM after 24 hrs by quantitative RT-PCR analysis. Format: functional, cell-based.
The test system of assay [21] is A10. Briefly: Upregulation of Rgc32 mRNA expression in rat A10 cells at 3 to 30 uM after 24 hrs by quantitative RT-PCR analysis. Format: functional, cell-based.
Assay [22] is described as follows: Upregulation of Gadd45a mRNA expression in rat 3Y1 cells at 30 uM after 24 hrs by quantitative RT-PCR analysis. Format: functional, cell-based.
Assay [23] deals with A10. Briefly: Upregulation of in Gadd45a mRNA expression in rat A10 cells at 3 uM after 24 hrs by quantitative RT-PCR analysis. In kind it is functional, cell-based.
The test system of assay [24] is A10. Kind of assay: Upregulation of Ogfrl1 mRNA expression in rat A10 cells at 30 uM after 24 hrs by quantitative RT-PCR analysis. In kind it is functional, cell-based. In short, it runs like this:
as §3

Assay [25] relates to A10. Briefly: Upregulation of Jak2 mRNA expression in rat A10 cells at 30 uM after 24 hrs by quantitative RT-PCR analysis. In kind it is functional, cell-based. A digest of the protocol: as §3
Assay [26] has as its system A10. Briefly: Upregulation of Calm1 mRNA expression in rat A10 cells at 30 uM after 24 hrs by quantitative RT-PCR analysis. In kind it is functional, cell-based. A digest of the protocol:
as §3

Activity calls are given as the source filed them. The rule behind the calls is not given here.

The term GI50 denotes the concentration that inhibits growth by half.

On to `COc1ccc2cc3[n+](cc2c1OC)CCc1cc2c(cc1-3)OCO2` [BERBERINE CHLORIDE], for which the concentration for 50% growth inhibition (GI50) in assay [1] was found to be 95.1 µM; in the assay with G-402, 11.9 µM; in assay [3], 49.6 µM; in the assay on A10 [5], 102 µM; in assay [6], 95.1 µM; in assay [7], 15.9 µM. For the same compound, the result in the assay on A10 [2], with A10 [8] and with A10 [9] was Active. Besides, the outcome with A10 [4] was inactive.
`[Cl-].c1c2c(cc3c1OCO3)-c1cc3ccc4c(c3c[n+]1CC2)OCO4` [COPTISINE CHLORIDE]: the “fold change (FC)” value amounted to 3.5 in the assay on A10 [10], 8 with A10 [12] and 1.5 in assay [22]. In addition, the result (with A10 [11]; with A10 [14]; with A10 [4]; in the assay on A10 [17]; in [20]; in the assay on A10 [23]) was inactive. For the same compound, the outcome with A10 [13], in the assay on A10 [2], in the assay with A10 [15], in the assay on A10 [18], in the assay with A10 [19] and in the assay with A10 [21] was Active. The result with A10 [8] and in the assay with A10 [9] was Active. Also, the GI50 turned out to be 3.35 µM in assay [1]; 19.1 µM in the assay on G-402; 33 µM in assay [3]; 105 µM in assay [16]; 4.49 µM with A10 [5]; 3.3 µM in assay [6]. This compound gave a GI50 in assay [7] of 11.8 µM.
Regarding `COc1cc2c(cc1OC)-c1cc3ccc(OC)c(OC)c3c[n+]1CC2` [PALMATINE CHLORIDE], the result in the assay on A10 [24], in the assay on A10 [2], with A10 [25], with A10 [26], in the assay on A10 [8] and with A10 [9] was Active. The GI50 worked out at 83.1 µM in the assay with G-402 and 57.4 µM in [7]. Besides, in the assay on A10 [4], the outcome was inactive.
